{"data": "Assay results pooled from the literature", "target": "Beta-secretase 1 (BACE1, Homo sapiens, UniProt P56817)", "mode": "inhibitor", "note": "Protocols differ between the studies behind these lines."}
{"Structure (SMILES)": "CC(C)=CCc1c(O)cc(O)c2c(=O)c(-c3ccc(O)cc3)coc12", "assay": "enzyme activity", "IC50": "27 µM"}
{"Structure (SMILES)": "CC[C@H](C)[C@H](NC(=O)[C@@H](C[C@H](O)[C@@H](N)COc1ccc(-c2ccc(F)cc2)c(OCCCOC)c1)C(C)C)C(=O)NCc1ccc(Cl)cc1", "assay": "enzyme activity", "conditions": "pH 4.5", "IC50": "0.81 µM"}
{"Structure (SMILES)": "CC1(c2ccccc2)COCC(N)=N1 (stereo not drawn)", "assay": "enzyme activity, FRET", "conditions": "pH 5", "IC50": "200 µM"}
{"Structure (SMILES)": "CC[C@H](C[C@H](O)[C@@H](N)COc1ccc(-c2ccc(F)cc2)c(OCCCOC)c1)C(=O)N[C@H](C(=O)NCc1ccc(Cl)cc1)[C@@H](C)CC", "assay": "enzyme activity", "conditions": "pH 4.5", "IC50": "1.1 µM"}
{"Structure (SMILES)": "CN(C)c1nc(N2CCCC2)nc2ccccc12", "assay": "enzyme activity, FRET", "conditions": "pH 5", "IC50": "500 µM"}
{"Structure (SMILES)": "C=C(C)[C@@H]1CCC(C)=C[C@H]1c1c(O)cc2occ(-c3ccc(O)cc3)c(=O)c2c1O (relative stereo)", "assay": "enzyme activity", "IC50": "> 200 µM"}
{"Structure (SMILES)": "[H]/N=C1\\N[C@](C)(c2cccc(Nc3cnc(C4CC4)nc3)c2Cl)CC(=O)N1[C@H]1CCO[C@@H](C)C1", "assay": "enzyme activity, FRET", "IC50": "> 10 µM"}
{"Structure (SMILES)": "COc1ccc2c(c1)OC1Oc3cc(O)cc(O)c3C(=O)C21O (stereo not drawn)", "assay": "enzyme activity", "IC50": "139 µM"}
{"Structure (SMILES)": "Cc1cc2cc(c1)C(=O)N[C@H]([C@H](O)CN(Cc1cccc(C(C)C)c1)C(=O)OC(C)(C)C)CCC/C=C/CCCC2=O", "assay": "enzyme activity in cells", "IC50": "> 10 µM"}
